Assay results from the array DNA melting data of Ke et al. (doi:10.1101/2024.01.08.574731).

Experiments:
[1] = folding enthalpy; higher = less favourable; fluorescence melt of hairpins on a sequencing array, two-state fit; settings: sodium 0.088 M
How it was run: (§1)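 On a sequenced MiSeq flow cell, library hairpins with annealed Cy3 and quencher oligos were imaged for Cy3 fluorescence in 2.5 °C steps up to 60 °C, in 50 mM Na-HEPES pH 8.0, 25 mM NaCl. Normalisation used pre-quench Cy3 and control constructs. Bootstrapped two-state fits gave melting temperature and folding enthalpy, combined by inverse variance across four replicates and with fitted temperatures raised by 9.35 °C to match UV melts.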

[2] = melting temperature; fluorescence melt of hairpins on a sequencing array, two-state fit, raised by 9.35 °C to match UV melts; settings: sodium 0.088 M
How it was run: as §1

Sequence | folding enthalpy [1] | Tm [2]
GATCAACGACTTGATC ((((((....)))))) | -32.3 kcal/mol | 40.7 °C
GATCAACGCATTGATC ((((((....)))))) | -34.6 kcal/mol | 46.2 °C
GATCAACGCTTGATC ((((((...)))))) | -31.4 kcal/mol | 42 °C
GATCAACTACTTGATC ((((((....)))))) | -32.5 kcal/mol | 41.8 °C
GATCAACTATTGATC ((((((...)))))) | -30.4 kcal/mol | 41 °C
GATCAACTCATTGATC ((((((....)))))) | -33.8 kcal/mol | 44.6 °C
GATCAAGAACTTGATC ((((((....)))))) | -38.4 kcal/mol | 49.2 °C
GATCAAGAAGTTGATC ((((((....)))))) | -28.2 kcal/mol | 43.9 °C
GATCAAGACCTTGATC ((((((....)))))) | -40.2 kcal/mol | 50.1 °C
GATCAAGAGCTTGATC ((((((....)))))) | -38.2 kcal/mol | 42.2 °C
GATCAAGATCTTGATC ((((((....)))))) | -47.1 kcal/mol | 49.9 °C
GATCAAGCACTTGATC ((((((....)))))) | -38.4 kcal/mol | 50.4 °C
GATCAAGCGTTGATC ((((((...)))))) | -29.6 kcal/mol | 40.2 °C
GATCAAGCTATTGATC ((((((....)))))) | -40.8 kcal/mol | 50.2 °C
GATCAAGGAAACCTGATC (((((.(....).))))) | -29.1 kcal/mol | 35.6 °C
GATCAAGGAGTTGATC ((((((....)))))) | -29.5 kcal/mol | 45.3 °C
GATCAAGGCATTGATC ((((((....)))))) | -34.5 kcal/mol | 50.5 °C
GATCAAGGCTTGATC ((((((...)))))) | -49.3 kcal/mol | 47.8 °C
GATCAAGGGTTTGATC ((((((....)))))) | -26.2 kcal/mol | 43 °C
GATCAAGTATTTGATC ((((((....)))))) | -37.8 kcal/mol | 50.3 °C
GATCAATGAATTGATC ((((((....)))))) | -34.6 kcal/mol | 46.3 °C
GATCAATGGATTGATC ((((((....)))))) | -28.3 kcal/mol | 45.2 °C
GATCAATGTCTTGATC ((((((....)))))) | -27.9 kcal/mol | 43.5 °C
GATCAATTGATTGATC ((((((....)))))) | -36.5 kcal/mol | 47.2 °C

Sequence | folding enthalpy [1] | Tm [2]
GATCAATTGGTTGATC ((((((....)))))) | -40.5 kcal/mol | 45.8 °C
GATCAATTGTTGATC ((((((...)))))) | -30.6 kcal/mol | 41.5 °C
GATCAATTTTTGATC ((((((...)))))) | -33.6 kcal/mol | 45.9 °C
GATCACAAAAGTGATC ((((((....)))))) | -36.8 kcal/mol | 54.7 °C
GATCACAACAGTGATC ((((((....)))))) | -41.7 kcal/mol | 58.7 °C
GATCACAACGGTGATC ((((((....)))))) | -38.7 kcal/mol | 56 °C
GATCACACAAGTGATC ((((((....)))))) | -42.4 kcal/mol | 56.2 °C
GATCACACCCGTGATC ((((((....)))))) | -35.2 kcal/mol | 57.8 °C
GATCACACTGTGATC ((((((...)))))) | -41.8 kcal/mol | 55.6 °C
GATCACAGAGGTGATC ((((((....)))))) | -27.4 kcal/mol | 55.9 °C
GATCACAGAGTGATC ((((((...)))))) | -35 kcal/mol | 60.8 °C
GATCACAGCGGTGATC ((((((....)))))) | -29.1 kcal/mol | 56.3 °C
GATCACAGGGGTGATC ((((((....)))))) | -33.6 kcal/mol | 56.2 °C
GATCACAGTCGTGATC ((((((....)))))) | -44.9 kcal/mol | 56.2 °C
GATCACATGAGTGATC ((((((....)))))) | -42.1 kcal/mol | 55.7 °C
GATCACATTCGTGATC ((((((....)))))) | -39.2 kcal/mol | 59.4 °C
GATCACATTGGTGATC ((((((....)))))) | -40.1 kcal/mol | 56.7 °C
GATCACCAGCGTGATC ((((((....)))))) | -43.3 kcal/mol | 53.8 °C
GATCACCCAAGTGATC ((((((....)))))) | -46.8 kcal/mol | 55.7 °C
GATCACCCCCGTGATC ((((((....)))))) | -36 kcal/mol | 55 °C
GATCACCCCGTGATC ((((((...)))))) | -43.2 kcal/mol | 57.5 °C
GATCACCCGAAAGGGATC (((..(((....)))))) | -14 kcal/mol | 35.5 °C
GATCACCCTAGTGATC ((((((....)))))) | -38.9 kcal/mol | 58.9 °C
GATCACCCTCGTGATC ((((((....)))))) | -43.6 kcal/mol | 55.8 °C

Sequence | folding enthalpy [1] | Tm [2]
GATCACCGCGTGATC ((((((...)))))) | -35.6 kcal/mol | 61.9 °C
GATCACCGGGTGATC ((((((...)))))) | -30.8 kcal/mol | 55 °C
GATCACCTACGTGATC ((((((....)))))) | -43 kcal/mol | 56.6 °C
GATCACCTAGTGATC ((((((...)))))) | -34.8 kcal/mol | 58.2 °C
GATCACCTCCGTGATC ((((((....)))))) | -32.5 kcal/mol | 55 °C
GATCACCTCGGTGATC ((((((....)))))) | -37.5 kcal/mol | 65.4 °C
GATCACCTTGTGATC ((((((...)))))) | -40.9 kcal/mol | 58.8 °C
GATCACGAAAGTGAAATC ((((((....)))..))) | -10.7 kcal/mol | 30.2 °C
GATCACGAAAGTGAATC ((((((....))).))) | -15.8 kcal/mol | 45.6 °C
GATCACGAAAGTGACATC ((((((....)))..))) | -10.1 kcal/mol | 30 °C
GATCACGAAAGTGGATC ((((((....))).))) | -18.2 kcal/mol | 46.9 °C
GATCACGAAAGTGGGATC ((((((....)))..))) | -15.6 kcal/mol | 38 °C
GATCACGAAGGTGATC ((((((....)))))) | -32.7 kcal/mol | 65.3 °C
GATCACGAGGTGATC ((((((...)))))) | -33.7 kcal/mol | 57.8 °C
GATCACGATGGTGATC ((((((....)))))) | -36.1 kcal/mol | 58.8 °C
GATCACGCACGTGATC ((((((....)))))) | -40.5 kcal/mol | 68.9 °C
GATCACGCATGTGATC ((((((....)))))) | -43.1 kcal/mol | 67.3 °C
GATCACGCCGTGATC ((((((...)))))) | -29.8 kcal/mol | 63.2 °C
GATCACGCGGTGATC ((((((...)))))) | -40.2 kcal/mol | 59.2 °C
GATCACGCTCGTGATC ((((((....)))))) | -45.5 kcal/mol | 60.9 °C
GATCACGCTGTGATC ((((((...)))))) | -39.5 kcal/mol | 59.2 °C
GATCACGGAAACGTAATC (((.(((....))).))) | -20.3 kcal/mol | 31.5 °C
GATCACGGAAACGTGACC (.(((((....))))).) | -14.7 kcal/mol | 45.1 °C
GATCACGGCGGTGATC ((((((....)))))) | -45.6 kcal/mol | 58.8 °C
